Format in all cases: functional
Assay [1] in a line: Cytotoxicity against human NCI60 cells assessed as cell growth at 10 uM. The settings on record: read-out: Activity. The gist of the method:
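NCI60 panel screened by the NCI Developmental Therapeutics Program at a single 10 µM concentration; mean cell growth percent reported.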

In assay [2] the test system is Paracentrotus lividus. Briefly: Antiproliferative activity in sea urchin embryo assessed as antimitotic activity by measuring cleavage alteration exposed for 8 to 20 mins after fertilization and 45 to 55 mins before first mitotic cycle completion measured 2.5 to […] after fertilization.
Assay [3] relates to Paracentrotus lividus. Briefly: Antiproliferative activity in sea urchin embryo assessed as antimitotic activity by measuring cleavage arrest exposed for 8 to 20 mins after fertilization and 45 to 55 mins before first mitotic cycle completion measured 2.5 to […] after fertilization.
Assay [4] deals with Paracentrotus lividus. As to the kind of experiment: Antiproliferative activity in sea urchin embryo assessed as destabilization of microtubule by measuring embryo spinning after 15 mins to 20 hrs.
Assay [5] in a line: Cytotoxicity against human NCI60 cells.

Each structure is given as a SMILES string.

Turning to `Nc1nonc1-c1nc2ccccc2n1Cc1ccncc1`, the growth at 10 µM in assay [1] amounted to 97%.

In the case of `Nc1nonc1-c1nc2cc(Cl)ccc2[nH]1`, the EC in the assay with Paracentrotus lividus [2] is 2 µM; with Paracentrotus lividus [3], over 4 µM; with Paracentrotus lividus [4], over 5 µM. The growth at 10 µM in assay [1] is 97.1%.

For the compound `Nc1nonc1-c1nc2ccccc2n1Cc1nnn[nH]1`, the EC in the assay on Paracentrotus lividus [2], with Paracentrotus lividus [3] and with Paracentrotus lividus [4] was over 4 µM in each case. Further, in assay [1], the growth at 10 µM was found to be 103%.

For the compound `Nc1nonc1-c1nc2c(Cl)cccc2[nH]1`, the EC was 1 µM in the assay with Paracentrotus lividus [2], over 4 µM with Paracentrotus lividus [3] and over 4 µM in the assay with Paracentrotus lividus [4]. In assay [1], the growth at 10 µM was 99.8%.

Consider `Nc1nonc1-c1nc2ccccc2n1Cc1ccc(Cl)cc1`, for which the EC in the assay on Paracentrotus lividus [2], with Paracentrotus lividus [3] and with Paracentrotus lividus [4] was over 4 µM throughout. Moreover, the growth at 10 µM in assay [1] amounted to 85%.

Regarding `COc1ccc2[nH]c(-c3nonc3-n3cccc3)nc2c1`, the EC in the assay with Paracentrotus lividus [2] was 2 µM; in the assay with Paracentrotus lividus [3], over 4 µM; in the assay with Paracentrotus lividus [4], over 4 µM. Further, the growth at 10 µM in assay [1] was 104%.

For `Nc1nonc1-c1nc2ccccc2n1CC(=O)NCc1ccc(F)cc1`, the EC with Paracentrotus lividus [2] was 4 µM; in the assay with Paracentrotus lividus [3] it was over 4 µM; in the assay on Paracentrotus lividus [4] it was over 4 µM. In addition, the growth at 10 µM in assay [1] is 102%.

For `Nc1nonc1-c1nc2ccccc2n1CCO`, the growth at 10 µM in assay [1] was 102%.

For `Cc1cccc(C)c1NC(=O)Cn1c(-c2nonc2N)nc2ccccc21`, the EC in the assay on Paracentrotus lividus [2], in the assay on Paracentrotus lividus [3] and with Paracentrotus lividus [4] was over 4 µM each time. Besides, the growth at 10 µM in assay [1] amounted to 90.2%.

For `COc1ccc(Cn2c(-c3nonc3N)nc3cc(C(F)(F)F)ccc32)cc1`, the EC in the assay on Paracentrotus lividus [2], in the assay with Paracentrotus lividus [3] and with Paracentrotus lividus [4] was over 4 µM each time. In assay [1], the growth at 10 µM turned out to be 81.1%.

Turning to `CC(C)(C)c1ccc(Cn2c(-c3nonc3N)nc3ccccc32)cc1`, the EC with Paracentrotus lividus [2], in the assay on Paracentrotus lividus [3] and with Paracentrotus lividus [4] was over 4 µM in each case. For the same compound, the growth at 10 µM in assay [1] was found to be 67.4%.

As to `CC(=O)Nc1nonc1-c1nc2ccccc2n1Cc1ccc(C#N)cc1`, the EC in the assay with Paracentrotus lividus [2], in the assay on Paracentrotus lividus [3] and with Paracentrotus lividus [4] was over 4 µM in each case. Moreover, the growth at 10 µM in assay [1] was determined as 94.1%.

With `Nc1nc(N)nc(Cn2c(-c3nonc3N)nc3ccccc32)n1`, the EC with Paracentrotus lividus [2], with Paracentrotus lividus [3] and in the assay with Paracentrotus lividus [4] was over 4 µM each time. Further, in assay [1], the growth at 10 µM came to 102%.

For the compound `Cc1ccc(NC(=O)Cn2c(-c3nonc3NC(=O)c3ccc(F)cc3)nc3ccccc32)cc1F`, the growth at 10 µM in assay [1] is 71.8%.

As for `N#Cc1ccc2[nH]c(-c3nonc3N)nc2c1`, the EC with Paracentrotus lividus [2], in the assay on Paracentrotus lividus [3] and in the assay with Paracentrotus lividus [4] was over 4 µM in each case. Further, in assay [1], the growth at 10 µM came to 107%.

Turning to `O=C(Nc1nonc1-c1nc2ccccc2n1Cc1ccncc1)c1ccncc1`, the EC with Paracentrotus lividus [2], with Paracentrotus lividus [3] and with Paracentrotus lividus [4] was over 4 µM each time. The growth at 10 µM in assay [1] was determined as 97.1%.

Turning to `Cc1cc(C)cc(NC(=O)Cn2c(-c3nonc3N)nc3ccccc32)c1`, the EC in the assay on Paracentrotus lividus [2], in the assay on Paracentrotus lividus [3] and in the assay on Paracentrotus lividus [4] was over 4 µM each time. In addition, the growth at 10 µM in assay [1] was found to be 109%.

On to `N#Cc1ccc(Cn2c(-c3nonc3N)nc3ccccc32)cc1`, for which the EC in the assay on Paracentrotus lividus [2] is 4 µM; in the assay on Paracentrotus lividus [3], over 4 µM; with Paracentrotus lividus [4], over 4 µM. Besides, the growth at 10 µM in assay [1] is 79.8%.

For the compound `COc1cccc(Cn2c(-c3nonc3NC(C)=O)nc3ccccc32)c1`, the EC with Paracentrotus lividus [2] is 1 µM; in the assay on Paracentrotus lividus [3], over 4 µM; in the assay on Paracentrotus lividus [4] it was over 4 µM. Also, halving of growth in assay [5] (GI50) required 3980 nM.

Take `Nc1nonc1-c1nc2ccccc2n1Cc1c(F)cccc1Cl`: the EC with Paracentrotus lividus [2], with Paracentrotus lividus [3] and in the assay with Paracentrotus lividus [4] was over 4 µM throughout. Further, in assay [1], the growth at 10 µM amounted to 91.9%.

As to `Nc1nonc1-c1nc2ccccc2n1CC(=O)Nc1ccc2c(c1)COC2=O`, the EC in the assay with Paracentrotus lividus [2] was 2 µM; in the assay with Paracentrotus lividus [3], 4 µM; with Paracentrotus lividus [4] it was over 4 µM. Further, the growth at 10 µM in assay [1] was determined as 80.8%.

As for `Cc1ccc(Cn2c(-c3nonc3N)nc3ccccc32)cc1`, the growth at 10 µM in assay [1] is 70.4%.

Take `N#CCn1c(-c2nonc2N)nc2ccccc21`: the EC in the assay with Paracentrotus lividus [2], in the assay on Paracentrotus lividus [3] and in the assay on Paracentrotus lividus [4] was over 4 µM in each case. Also, the growth at 10 µM in assay [1] came to 102%.

Regarding `Nc1nonc1-c1nc2cc(F)ccc2[nH]1`, the EC is 2 µM in the assay with Paracentrotus lividus [2], over 4 µM with Paracentrotus lividus [3] and over 5 µM in the assay on Paracentrotus lividus [4]. In assay [1], the growth at 10 µM is 97.8%.

In the case of `Nc1nonc1-c1nc2cc3ccccc3cc2[nH]1`, the EC was 0.5 µM with Paracentrotus lividus [2], 4 µM in the assay on Paracentrotus lividus [3] and over 4 µM in the assay on Paracentrotus lividus [4].

As for `C=CCn1c(-c2nonc2NC(C)=O)nc2ccccc21`, the EC in the assay with Paracentrotus lividus [2], with Paracentrotus lividus [3] and with Paracentrotus lividus [4] was over 4 µM in each case. In assay [1], the growth at 10 µM was determined as 96.5%.

Consider `Nc1nonc1-c1nc2ccccc2n1Cc1cc2c(cc1Cl)OCO2`, for which the EC in the assay on Paracentrotus lividus [2], in the assay on Paracentrotus lividus [3] and with Paracentrotus lividus [4] was over 4 µM each time. Further, the growth at 10 µM in assay [1] is 88.3%.

On to `Nc1nonc1-c1nc2ccccc2n1CC(=O)Nc1ccc(F)c(Cl)c1`, for which the EC in the assay on Paracentrotus lividus [2] is 2 µM; with Paracentrotus lividus [3] it was over 4 µM; in the assay with Paracentrotus lividus [4], over 4 µM. In addition, the growth at 10 µM in assay [1] was 70.5%.

Consider `CN(C)c1nc(N)nc(Cn2c(-c3nonc3N)nc3ccccc32)n1`, for which the values for the EC with Paracentrotus lividus [2], in the assay with Paracentrotus lividus [3] and with Paracentrotus lividus [4] were 2 µM, over 4 µM and over 4 µM, respectively. In assay [1], the growth at 10 µM is 80.8%.

For the compound `CCC(=O)Nc1nonc1-c1nc2ccccc2n1Cc1ccc(F)cc1Cl`, the EC in the assay on Paracentrotus lividus [2], in the assay on Paracentrotus lividus [3] and with Paracentrotus lividus [4] was over 4 µM in each case. Besides, the growth at 10 µM in assay [1] was determined as 64.5%.

For the compound `Nc1nonc1-c1nc2ccccc2n1Cc1ccccn1`, the figures for the EC in the assay with Paracentrotus lividus [2], in the assay with Paracentrotus lividus [3] and in the assay on Paracentrotus lividus [4] were 2 µM, over 4 µM and over 4 µM, respectively. Moreover, the growth at 10 µM in assay [1] turned out to be 89.3%.

Consider `CC(=O)Nc1nonc1-c1nc2ccccc2n1Cc1ccccn1`, for which the EC with Paracentrotus lividus [2], with Paracentrotus lividus [3] and in the assay with Paracentrotus lividus [4] was over 4 µM in each case. For the same compound, the growth at 10 µM in assay [1] amounted to 104%.

In the case of `COc1ccc2[nH]c(-c3nonc3N)nc2c1`, the EC in the assay with Paracentrotus lividus [2] is 0.5 µM; in the assay with Paracentrotus lividus [3], over 4 µM; in the assay with Paracentrotus lividus [4], over 5 µM. The growth at 10 µM in assay [1] turned out to be 101%.

Consider `CC(=O)Nc1nonc1-c1nc2ccccc2n1Cc1cccc(C(F)(F)F)c1`, for which the EC in the assay with Paracentrotus lividus [2], in the assay on Paracentrotus lividus [3] and with Paracentrotus lividus [4] was over 4 µM in each case. Moreover, the growth at 10 µM in assay [1] turned out to be 82.2%.

For the compound `Nc1nonc1-c1nc2ccccc2[nH]1`, the EC in the assay on Paracentrotus lividus [2] is 2 µM; with Paracentrotus lividus [3], over 4 µM; with Paracentrotus lividus [4], over 4 µM. Moreover, the growth at 10 µM in assay [1] stood at 103%.

Regarding `CC(=O)Nc1nonc1-c1nc2ccccc2n1Cc1ccncc1`, the EC with Paracentrotus lividus [2] is over 4 µM; in the assay with Paracentrotus lividus [3] it was over 4 µM; in the assay with Paracentrotus lividus [4], over 5 µM. Also, the growth at 10 µM in assay [1] turned out to be 101%.

In the case of `CC(=O)Nc1nonc1-c1nc2ccccc2n1Cc1ccc(Cl)cc1Cl`, the growth at 10 µM in assay [1] was determined as 76.7%.

For `COc1ccc(Cn2c(-c3nonc3NC(C)=O)nc3ccccc32)cc1`, the EC in the assay on Paracentrotus lividus [2], in the assay on Paracentrotus lividus [3] and in the assay on Paracentrotus lividus [4] was over 4 µM in each case. Also, the growth at 10 µM in assay [1] was found to be 85%.

For `Nc1nc(Cn2c(-c3nonc3N)nc3ccccc32)nc(N2CCCCC2)n1`, the EC is 4 µM in the assay on Paracentrotus lividus [2], over 4 µM with Paracentrotus lividus [3] and over 4 µM in the assay with Paracentrotus lividus [4]. The growth at 10 µM in assay [1] is 87.7%.

`N#CCCNc1nonc1-c1nc2ccccc2n1CC(=O)c1ccc(N)cc1` [AVANBULIN] showed a GI50 in assay [5] of 6.5 nM.

For `C#CCn1c(-c2nonc2N)nc2ccccc21`, the EC in the assay on Paracentrotus lividus [2], in the assay with Paracentrotus lividus [3] and in the assay on Paracentrotus lividus [4] was over 4 µM throughout. In addition, the growth at 10 µM in assay [1] worked out at 99.6%.

`c1ccc2[nH]c(-c3nonc3-n3cccc3)nc2c1`: the EC in the assay with Paracentrotus lividus [2], in the assay on Paracentrotus lividus [3] and with Paracentrotus lividus [4] was over 4 µM throughout. The growth at 10 µM in assay [1] is 104%.

With `CC(=O)Nc1nonc1-c1nc2ccccc2n1Cc1ccc(C(C)(C)C)cc1`, the growth at 10 µM in assay [1] amounted to 73.5%.

On to `COc1ccc(NC(=O)Cn2c(-c3nonc3N)nc3ccccc32)cc1Cl`, for which the EC with Paracentrotus lividus [2], in the assay with Paracentrotus lividus [3] and in the assay on Paracentrotus lividus [4] was over 4 µM each time. Further, in assay [1], the growth at 10 µM stood at 100%.

On to `Nc1nonc1-c1nc2ccccc2n1CC(=O)Nc1ccc(OC(F)(F)F)cc1`, for which the EC in the assay with Paracentrotus lividus [2] is 4 µM; with Paracentrotus lividus [3] it was over 4 µM; with Paracentrotus lividus [4], over 4 µM. The growth at 10 µM in assay [1] was 105%.

`Nc1nonc1-c1nc2ccccc2n1Cc1cc2c(cc1Br)OCO2`: the EC in the assay with Paracentrotus lividus [2], in the assay on Paracentrotus lividus [3] and in the assay with Paracentrotus lividus [4] was over 4 µM each time. The growth at 10 µM in assay [1] worked out at 86.1%.

Take `Cn1c(-c2nonc2NC(=O)c2ccc(F)cc2)nc2ccccc21`: the growth at 10 µM in assay [1] worked out at 99.5%.

Take `CCOc1ccc(Cn2c(-c3nonc3N)nc3ccccc32)cc1OCC`: the EC in the assay with Paracentrotus lividus [2], in the assay on Paracentrotus lividus [3] and with Paracentrotus lividus [4] was over 4 µM in each case. The growth at 10 µM in assay [1] was 81%.

What is called GI50 is the concentration giving 50% growth inhibition.

The values are drawn from ChEMBL document CHEMBL3421596, “A facile synthesis and microtubule-destabilizing properties of 4-(1H-benzo[d]imidazol-2-yl)-furazan-3-amines” (Eur J Med Chem, 2015).
